From PubChem
H69AR growth 86K: blocks growth of human H69AR lung tumor cells. viability, % at 10 µM. H69AR lung tumor viability, ATP luminescence, 72 h; stronger effect = lower value. AID 598. 85,000 tested, 6% active;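 active means viability at or below 40%; inactive means viability above 40%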;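 further: multidrug resistant small cell line overexpressing MRP-1 efflux transporter; 100% = mean luminescence of untreated control wells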
HUVEC inhibit: human endothelial cell proliferation inhibition; HUVEC proliferation, CellTiter-Glo luminescence, 72 h; stronger effect = lower value; viability, % at 10 µM (by protocol); 86,000 tested, 1.1% active; AID 648;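 active means viability at or below 30%; inactive means viability above 30%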;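 further: 100% = median luminescence of DMSO-only cell control wells on each plate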
tolC growth inh: E. coli tolC mutant growth inhibition. E. coli BW25113 tolC mutant growth, OD615. growth inhibition, % at 10 µM (by protocol). 65,000 tested, 2.2% active;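 active means growth inhibition at or above a cutoff equal to the mean over every tested compound plus 3 SD, cut at about 60% in these data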;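 further: growth measured after 20 h incubation at 37 °C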
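Test system – E. coli BW25113 ΔtolC::kan, tolC deletion mutant strain · Detection – OD at 615 nm · Buffer or medium – LB with kanamycin 50 µg/mL · Times – 20 h compound exposure of bacteria at 37 °C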
Fibroblast inh: blocks proliferation of human lung fibroblasts; LL 47 human lung fibroblast viability, ATP luminescence; stronger effect = lower value; viability, % at 10 µM; 85,000 tested, 1.1% active;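 active means viability at or below 50% in the single dose screen; inactive means viability above 50%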;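 further: compound exposure lasted 72 h before the ATP readout; 100% = median luminescence of untreated cell-only wells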
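Assay system: human lung fibroblast line LL 47, low passage. Input: 1,150 fibroblasts seeded per well. Times: overnight cell rest, 72 h compound treatment at 37 °C. Evaluation: % viability of median cell-only signal. Technique: luminescent ATP detection, CellTiter-Glo. Control set: cell-only wells, no compound.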
Jurkat tox 60K: cytotoxicity toward Jurkat cells; Jurkat E6.1 viability, ATP luminescence, 48 h; inhibition, % at 4 µM; 56,000 tested, 1.2% active;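 active means inhibition above the mean inhibition of all tested compounds plus 3 SD, cut at about 28% in these data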
Ecoli WT expand: E. coli BW25113 growth inhibition, expanded screen | OD600 absorbance | growth inhibition, % at 100 µM | 98,000 tested, 0.15% active | AID 710;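 active means growth inhibition above about 50% at one test dose, limit read from the data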;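 further: growth measured after 20 h incubation at 37 °C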
An asterisk follows results filed as active; . = not tested or not shown. The list is not random: actives were taken first. Their share in the collection is about 6.4%.

SMILES	H69AR growth 86K	HUVEC inhibit	tolC growth inh	Fibroblast inh	Jurkat tox 60K	Ecoli WT expand
NC(=O)Cn1c2[n+](c3ccccc31)CC(O)CS2 (configuration not stated)	.	.	.	.	.	1
COc1ccc2nc(NC(=O)C3CCCN(S(=O)(=O)c4c(C)noc4C)C3)sc2c1 (configuration not stated)	35*	86	18	101	8	-5
COCCCNC(=O)c1c(N)n(-c2ccc3c(c2)OCO3)c2nc3ccccc3nc12	28*	70	-3	75	5	-6
Cc1ccc(-c2nn(-c3ccccc3)c3[nH]c(=O)c(CNCCN(C)C)cc23)cc1	17*	43	45	74	-1	.
Cc1ccc(CN2C(=O)CCC2C(=O)NCc2cccnc2)cc1 (configuration not stated)	100	104	.	87	.	2
COc1cc(OC)cc(C(=O)Nc2nc3ccccc3[nH]2)c1	30*	77	.	74	.	-10
Brc1ccc(NCc2cccc3ccccc23)nc1	79	96	.	87	.	0
O=C(Nc1nc2ccc(S(=O)(=O)N3CCCC3)cc2s1)C1CCCCC1	23*	41	9	47*	93*	-5
Cc1cc(C(c2nnnn2Cc2ccccc2)N2CCOCC2)c(C)n1-c1ccc2c(c1)OCO2 (configuration not stated)	55	85	9	63	-4	-11
CCOc1cc(-c2nc3ccccn3c2NCC2CCCO2)ccc1O (configuration not stated)	28*	70	-12	98	8	8
O=C(Cn1ncc2c(=O)oc3ccccc3c21)Nc1nc2ccccc2s1	84	95	-11	94	5	-8
O=C(c1ccc(C#CC2(O)CCCCC2)cc1)N1CCN(C(c2ccccc2)c2ccccc2)CC1	34*	85	.	100	.	-14
N=c1c2c(n(Cc3ccc(F)cc3)c3c1CCC3)CCC2	95	108	15	91	24	-1
Cc1cccc(N(CC(=O)NC2CCCCC2)C(=O)CCC(=O)Nc2cc(C)ccn2)c1	.	.	-30	.	-6	.
Cc1cc(NC(=O)c2cnn3c(C(F)F)cc(-c4ccccc4)nc23)no1	25*	76	2	90	2	-5
CCCn1c(/N=C/c2cc(OC)ccc2O)nc2ccccc21	40*	82	5	108	-5	18
COc1ccc(-c2cc(C(=O)Nc3cc(C)n(Cc4ccc(Cl)cc4)n3)no2)cc1OC	14*	46	23	106	2	-7
Cc1ccc2nc(-c3ccc(NC(=O)c4ccco4)cc3)[nH]c2c1	51	63	-4	101	-4	-8
COc1ccc(C2Oc3ccccc3C3=C2C(c2cccs2)n2ncnc2N3)cc1 (configuration not stated)	18*	58	.	46*	.	2
Cc1ccc(C2c3c(oc4ccccc4c3=O)C(=O)N2c2nnc(C(C)C)s2)o1 (configuration not stated)	8.4*	58	10	100	1	-3
C=CCn1c(O)c(C2=c3ccccc3=NC2=O)s/c1=N/c1nccs1	23*	66	12	42*	4	-6
CC(=O)Nc1ccccc1OCC(=O)c1cc(C)n(Cc2cccs2)c1C	80	69	39	97	100*	-8
COc1ccc(NC(=O)Cn2cnc3c(cnn3-c3ccc(C)c(C)c3)c2=O)c(OC)c1	8.3*	56	0	94	-2	-8
O=c1c2ccccc2n(Cc2ccc(F)cc2)c(=O)n1C1CCCC1	38*	96	76*	108	3	-11
Cc1ccc(C(=O)CC2(O)C(=O)N(C)c3ccc(Br)cc32)c(C)c1 (configuration not stated)	36*	83	10	86	2	4
SMILES	H69AR growth 86K	HUVEC inhibit	tolC growth inh	Fibroblast inh	Jurkat tox 60K	Ecoli WT expand
CCOc1ccc(-c2nnn(CC(=O)Nc3cc(OC)cc(OC)c3)n2)cc1OCC	10*	55	-4	95	1	-11
CCCCn1nc2cc(C(=O)NCc3ccc(OC(F)(F)F)cc3)ccc2c1OC	.	.	.	.	.	2
CCOC(=O)/C(=N\Nc1cc(C(F)(F)F)ccc1Cl)N(CC)CC	.	.	.	.	.	6
CCOc1ccccc1C(=O)N1CCN(C(c2ccccc2)c2ccccc2)CC1	.	.	.	.	.	10
O=S(=O)(Nc1ccc(S(=O)(=O)N2CCCCC2)cc1)c1ccc(Br)s1	77	74	84*	88	12	0
COc1ccc(N/N=C(/N=Nc2nc(C)cc(=O)[nH]2)c2ccccc2)cc1	27*	21*	.	16*	.	1
CCOC(=O)Cn1c(=O)c2c(nc(N3CCOCC3)n2C)n(C)c1=O	68	105	.	99	.	0
CCCc1cc(=O)[nH]c(SCc2cc(Cl)ccc2OC(F)F)n1	87	101	.	99	.	10
Cc1c(OC(=O)CNC(=O)OC(C)(C)C)ccc2c3c(c(=O)oc12)CCC3	82	86	18	102	-4	2
COc1ccc(C)cc1NC(=O)CN1C(=O)c2cccc3cccc1c23	28*	47	.	55	.	6
O=C(Nc1ccc(N2CCN(C(=O)c3ccco3)CC2)c(Cl)c1)c1cc2ccccc2o1	37*	7.9*	38	43*	12	-15
Cc1cccc(N2CCN(C(=O)Cc3cn(C)c4ccccc34)CC2)c1C	18*	71	.	89	.	-9
Cc1nn(Cc2ccc(Cl)c(Cl)c2)c(C)c1NC(=O)c1cc(-c2ccc3c(c2)OCO3)on1	1.4*	12*	23	76	-7	-5
COc1cccc(NC(=O)C23CCC(C)(C(=O)O2)C3(C)C)c1 (configuration not stated)	87	99	.	101	.	6
c1ccc2c3c([nH]c2c1)-c1[nH]ncc1CC3	103	55	7	95	3	30
CCOC(=O)c1ccc(N2C(=O)C3C(C2=O)C(C(=O)c2ccc(Cl)cc2)N2CCCC32)cc1 (configuration not stated)	90	94	4	93	3	-4
CCOC(=O)NC(Nc1ccc(S(N)(=O)=O)cc1)(C(=O)OCC)C(F)(F)F (configuration not stated)	98	95	-6	99	1	1
COc1ccccc1C1C(C(=O)c2cc3ccccc3o2)=C(O)C(=O)N1CCN1CCOCC1 (configuration not stated)	100	93	-8	105	-3	0
CNC(=O)c1nn(-c2ccc(C)cc2)ccc1=O	.	.	.	.	.	10
O=C(Nc1ccccc1N1CCN(c2ccc(F)cc2)CC1)c1ccccc1	99	90	11	98	-1	2
CNc1ccc(/C=C2\COc3ccccc3C2=O)cc1[N+](=O)[O-]	16*	74	.	96	.	-8
CCOC(=O)n1c(=O)n(Cc2c(Cl)cccc2Cl)c2ccccc21	.	.	.	.	.	-4
CCCn1c2c(c(O)c(C(=O)NC)c1=O)CCCC2	92	86	21	87	4	7
CCOC(=O)c1[nH]c(C)c(C(=O)OC(C)C(=O)Nc2ncc(Cl)cc2Cl)c1C (configuration not stated)	26*	79	.	96	.	-7
Cc1nc(N[C@@H](Cc2ccccc2)C(=O)O)c2oc3ccccc3c2n1	91	97	.	112	.	5
O=S(=O)(NCc1ccc2c(c1)OCO2)c1ccc2oc3ccccc3c2c1	87	85	.	98	.	.
Cc1c(C(=O)OCC(C)C)[nH]c2c1C(=O)CC(c1cccs1)C2 (configuration not stated)	21*	45	.	52	.	-5
CCOc1cc(C(=O)CCC(=O)OCC(=O)N2c3ccccc3NC(=O)C2(C)C)ccc1O	.	.	.	.	.	-3
Cc1ccc(OCCN2CCN(c3ncnc4sc(C)c(C)c34)CC2)cc1	80	46	.	97	.	2
Cc1ccc(NC2=NC(=S)N(CC#N)C23CCCCC3)cc1	82	100	.	101	.	.
